Two compounds from ChEMBL document CHEMBL1142939, “Neopeltolide, a macrolide from a lithistid sponge of the family Neopeltidae” (J Nat Prod, 2007) can be followed below.

The structures appear in SMILES notation. Converted amounts (≈) assume the structure as drawn.

In series [1] the test system is A549. The series can be described thus: Cytotoxicity against human A549 cells ATCC CCL-185 by MTT assay. The format is cell-based. In short, it runs like this:
(§1)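 MTT cell proliferation assay following previously described protocols. Each sample assayed at least three times to derive the final IC50.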

Series [2] has as its system A549. The experiment in a line: Cell cycle arrest in A549 cells by accumulation at S phase at 1 nM. The class given is functional, Homo sapiens.
For series [3], the system named is A549. The series can be described thus: Cell cycle arrest in A549 cells by accumulation at G1 phase at 1 nM. The format is functional, Homo sapiens.
For a further series, the system named is DLD-1. The experiment in a line: Cytotoxicity against p53 mutated NCI-DLD1 cells by MTT assay. The format is cell-based. The settings on record: human. The essentials:
as §1

Series [4] is described as follows: Cytotoxicity against mouse NCI-P388 cells by MTT assay. The format is cell-based. The essentials:
as §1
(In general: Formazan colour is commonly taken as a measure of viable cells.)

The subject of series [5] is A549. The experiment in a line: Cell cycle arrest in A549 cells by accumulation at G2/M phase at 1 nM. The class given is functional, Homo sapiens.
Series [6] concerns A549. The series can be described thus: Cell cycle arrest in A549 cells by accumulation at G2/M phase at 100 nM. The class given is functional, Homo sapiens.
The subject of series [7] is Candida albicans. The series can be described thus: Antifungal activity against Candida albicans ATCC 44506 at 25 ug/disk by agar diffusion assay. The format is functional. The settings on record: read-out: IZ. In short, it runs like this: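 Sabouraud dextrose agar plates seeded with 10^5/mL C. albicans. Disks loaded with 25 µg compound, dried and placed on the agar. Incubated 37 °C for 24 h, then the growth-inhibition zone was measured. A nystatin disk (100 IU) ran on the same plate as control.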
(In general: Agar diffusion results depend on both activity and mobility in agar.)

In series [8] the test system is A549. The experiment in a line: Cell cycle arrest in A549 cells by accumulation at G2/M phase at 10 nM. The class given is functional, Homo sapiens.
The test system of series [9] is A549. The series can be described thus: Cell cycle arrest in A549 cells by accumulation at G1 phase at 0.1 nM. The class given is functional, Homo sapiens.
Series [10] deals with A549. The series can be described thus: Cell cycle arrest in A549 cells by accumulation at G2/M phase at 0.1 nM. The class given is functional, Homo sapiens.
Series [11] has as its system A549. The experiment in a line: Cell cycle arrest in A549 cells by accumulation at G1 phase at 100 nM. The class given is functional, Homo sapiens.
Series [12] deals with A549. The experiment in a line: Cell cycle arrest in A549 cells by accumulation at S phase at 0.1 nM. The class given is functional, Homo sapiens.
Series [13] can be described thus: Cytotoxicity against human NCI-ADR-RES cells by MTT assay. The format is cell-based. The essentials: as §1
Series [14] has as its system A549. The experiment in a line: Cell cycle arrest in A549 cells by accumulation at S phase at 10 nM. The class given is functional, Homo sapiens.
Series [15] concerns A549. The series can be described thus: Cell cycle arrest in A549 cells by accumulation at G1 phase at 10 nM. The class given is functional, Homo sapiens.
Series [16] is described as follows: Cytotoxicity against p53 mutated PANC1 cells ATCC CRL1469 by MTT assay. The class given is cell-based. The conditions noted are these: human, panc-1. The essentials:
as §1

For series [17], the system named is A549. The experiment in a line: Cell cycle arrest in A549 cells by accumulation at S phase at 100 nM. The class given is functional, Homo sapiens.
The test system of series [18] is Candida albicans. The series can be described thus: Antifungal activity against Candida albicans ATCC 44506 by broth dilution assay. The class given is functional. In short, it runs like this: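 Broth microdilution in 96-well plates, seeded at 10^3 cells/mL. Compound tested as 2-fold dilutions from 5 to 0.4 µg/mL. Incubated 37 °C for 24 h. MIC taken as the lowest concentration completely inhibiting growth. 5-Fluorocytosine served as antifungal control.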

Regarding `CCC[C@@H]1C[C@H](OC)C[C@H](C)C[C@@H]2C[C@@H](OC(=O)/C=C\CCc3coc(/C=C\CNC(=O)OC)n3)C[C@H](CC(=O)O1)O2` [NEOPELTOLIDE], the IC50 in the series on A549 [1] turned out to be 1.2 nM; in [4] it was 0.56 nM; in series [13], 5.1 nM. In addition, the Activity in the series with A549 [2] is on record as 39.95%; in the series with A549 [3], 46.11%; in the series on DLD-1, “Active”; in the series on A549 [5], 13.94%; in the series with A549 [6], 14.95%; in the series with A549 [8] it was 10.07%. In addition, the Activity amounted to 46.4% in the series with A549 [9]; 13.59% in the series on A549 [10]; 63.03% with A549 [11]; 40.01% in the series on A549 [12]; 30.27% in the series on A549 [14]; 59.66% with A549 [15]. Further, the Activity result was “Active” in [16] and 22.02% with A549 [17]. In the series on Candida albicans [7], the zone of inhibition at 25 µg/disc was 17 mm. Moreover, in the series on Candida albicans [18], the minimal inhibitory concentration (MIC) was 0.625 µg/mL (≈ 1.06 µM).
As for `CC(=O)O[C@H]1C(=O)[C@@]2(C)[C@H]([C@H](OC(=O)c3ccccc3)[C@]3(O)C[C@H](OC(=O)[C@H](O)[C@@H](NC(=O)c4ccccc4)c4ccccc4)C(C)=C1C3(C)C)[C@]1(OC(C)=O)CO[C@@H]1C[C@@H]2O` [PACLITAXEL], the Activity with A549 [6] was 98.44%; with A549 [11], 1.56%; in the series with A549 [17], 0%.

Broadly, the IC50 is the concentration needed to halve the response being measured. Lower therefore signals inhibition by little substance. The term MIC denotes the lowest concentration that inhibits growth of the organism.
